TRAIL sens C8: sensitizes caspase-8 expressing cells to TRAIL. NB7+C8 cells + TRAIL, ATPlite viability luminescence. inhibition (viability loss, TRAIL sensitization), % at 10 µM. hit rate 1% among 360,000. AID 624354;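 active = compounds causing at least 50% loss of cell viability in the single-dose screen, relative to plate controls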
FLuc inhib CS: inhibits firefly luciferase, flagging false hits in luciferase inhibition screens; ATPLite firefly luciferase biochemical luminescence, 10 min; P08659; hit rate 1.5% among 200,000; inhibition, % at 10 µM;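 active = inhibition above about 50% when tested at 10 µM, limit read from the data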
Target sequence (P08659 whole entry, looked up): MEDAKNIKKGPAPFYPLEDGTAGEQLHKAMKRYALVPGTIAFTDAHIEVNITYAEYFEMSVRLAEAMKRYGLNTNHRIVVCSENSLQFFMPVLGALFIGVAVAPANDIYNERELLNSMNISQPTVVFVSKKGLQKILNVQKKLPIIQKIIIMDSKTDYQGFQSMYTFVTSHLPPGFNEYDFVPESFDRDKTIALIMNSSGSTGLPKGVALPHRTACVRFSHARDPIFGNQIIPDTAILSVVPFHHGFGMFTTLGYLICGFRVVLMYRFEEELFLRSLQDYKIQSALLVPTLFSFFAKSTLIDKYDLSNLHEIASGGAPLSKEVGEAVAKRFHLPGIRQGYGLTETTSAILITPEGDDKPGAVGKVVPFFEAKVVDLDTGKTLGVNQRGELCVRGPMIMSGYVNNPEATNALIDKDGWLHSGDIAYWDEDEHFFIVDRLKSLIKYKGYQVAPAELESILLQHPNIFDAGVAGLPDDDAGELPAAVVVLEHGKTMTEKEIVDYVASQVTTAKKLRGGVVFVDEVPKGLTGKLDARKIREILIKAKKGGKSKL
Wee1 degr inh: blocks degradation of human Wee1 kinase; P30291; HeLa Luc-Wee1K328M stability, luciferase luminescence; 100% = proteasome inhibitor MG132 effect; reporter increase, % at 5 µM; hit rate 1.2% among 220,000; AID 1321;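 active = activation above the mean of all tested compounds plus 3 SD, set per screening run, cut at about 8.8% in these data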;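 also: cells exposed to compound for 20 h before luminescence read; 0% = DMSO alone and 100% = MG132 at 30 µM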
PKD1 kinase inh: inhibitors of human PKD1 kinase. Q15139. PKD1 kinase fluorescence polarization assay. inhibition, % (concentration not given with the values). hit rate 0.056% among 200,000. AID 797; in the data active = inhibition above about 50%
FLuc stim CS: firefly luciferase counter-screen for stimulation assays; 200,000 tested, under 10 active; ATPlite luciferase biochemical, luminescence, 10 min; 0 = ATP-free wells, 1 = DMSO control; activation factor at 10 µM; AID 1027;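 active = luciferase activation factor, scaled between plate controls, of at least 2 with compound at 10 µM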
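Assay system – cell-free luciferase reagent · Medium – PBS-based ATP solution · Dosing – test compounds dosed from 2 mM stocks in 100% DMSO · Timing – 10 min, room temperature · Technique – light output (luminescence) · Measure – luminescence gain marking luciferase activators · Controls – No-ATP low control, compound-free enzyme-plus-ATP high control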
PPC-1+TRAIL kill: PPC-1 cancer cell killing with TRAIL present; PPC-1 cells + TRAIL, ATPLite viability luminescence; hit rate 0.41% among 220,000; cell killing (% activity), % at 4 µM or 5 µM;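 active = cell killing above 50% in the first pass at 4 µM, then a duplicate retest at 5 µM averaging 50% or more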;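 also: plate controls were cells with TRAIL plus DMSO for no effect and medium-only wells lacking cells for full effect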
Starred values were filed as active, the others as inactive; nt = not tested or not shown. Rows were chosen to be rich in hits. Some 2.2% of all compounds tested hit in one or more screens of this group.

SMILES	TRAIL sens C8	FLuc inhib CS	Wee1 degr inh	PKD1 kinase inh	FLuc stim CS	PPC-1+TRAIL kill
CC(C)c1ccc(C(=O)Nc2cccnc2)cc1	49.1*	nt	nt	nt	nt	nt
Cc1ccsc1/C=N\NC(=O)c1ccc2c(c1)OCO2	47.6	77.2*	2.0	-5.9	0.2	29.2
Nc1nc(N)c2cc(Sc3ccc(Cl)cc3)ccc2n1	72.7*	nt	nt	nt	nt	nt
COc1ccc([C@H]2CC(=O)C=C(/C=C/Cc3ccccc3)C2)cc1	-1.9	nt	nt	nt	nt	nt
O=C1c2ccc3c4c(ccc(c24)C(=O)N1c1cccc(O)c1)C(=O)N(c1cccc(O)c1)C3=O	48.8*	nt	-3.7	nt	nt	16.1
O=C(CNC(=O)N1CC(=O)Nc2ccccc21)Nc1nccs1	-1.0	nt	nt	nt	nt	nt
Cc1cc2sc3ccc(C#CC4(O)CCCCC4)cc3c(=O)c2cc1C	88.1*	nt	nt	nt	nt	nt
Cc1ccn(CC(C)C(=O)O)n1 (stereo not given)	-2.3	0.1	9.6*	-3.0	1	15.7
NC(CCc1ccccc1)c1csc(NC(=O)NCCc2ccccc2)n1 (stereo not given)	27.0	nt	nt	nt	nt	nt
Cc1ccsc1/C=N\NC(=O)c1n[nH]c2c1CCC2	43.7	70.9*	4.0	-4.8	0.3	22.7
COC(=O)c1cn(C(=O)c2cccc(Br)c2)c2ccccc12	0.3	nt	nt	nt	nt	nt
O=C(CSc1n[nH]c(=O)[nH]c1=O)c1ccc([N+](=O)[O-])cc1	-5.1	nt	11.7*	nt	nt	2.8
CCOC(=O)c1nn(-c2ccc(C)c(C)c2)cc1O	17.4	50.1*	1.1	-1.5	0.5	10.3
COc1ccc(-c2cc(C(=O)N3CCCC3)c3ccccc3n2)cc1	34.0	nt	nt	nt	nt	nt
Cc1cc(C)c(S(=O)(=O)/N=C2\C=C(NS(=O)(=O)c3ccccc3)C(=O)c3ccccc32)c(C)c1	-2.4	nt	nt	nt	nt	nt
CC(C)N(CC(=O)Nc1ccc(Cl)cc1C(F)(F)F)C(=O)CCl	95.3*	-4.5	-1.6	-3.9	1	23.6
Cc1cc(C(=O)N/N=C/c2cccc(OC(=O)c3ccco3)c2)n[nH]1	9.7	12.1	-3.1	-12.5	0.9	12.7
Cc1ccc(C(=O)Oc2ccc(N3C(=O)CCC3=O)c(C)c2)cc1	1.8	54.3*	0.7	-5.4	0.5	14.4
Cc1ccccc1Oc1cc(-n2ncc(Cl)c(Cl)c2=O)ncn1	96.7*	-8.9	3.5	-19.4	1.1	17.5
Cc1ccc(NC2=C(N3CCOCC3)C(=O)c3ccccc3C2=O)cc1	55.6*	56.0*	0.1	-1.5	0.4	4.3
CSc1nnc(-c2ccccc2)c(-c2ccccc2)n1	28.1	nt	8.9*	nt	nt	16.3
O=C(OCc1ccc(Cl)c(Cl)c1)c1ccccn1	-13.0	-2.5	1.6	4.5	1	-13.7
COc1ccc2nc(N3CCCCC3)c(C#N)cc2c1	-2.9	35.8	5.0	-12.3	0.6	-4.0
COC(=O)c1ccc2nc(NC(=O)C(C)C)sc2c1	25.3	60.4*	2.1	5.3	0.4	31.4
Cc1nc(C(F)(F)F)ccc1C(=O)N1CCCC(C(=O)O)CC1 (stereo not given)	9.2	nt	nt	nt	nt	nt
SMILES	TRAIL sens C8	FLuc inhib CS	Wee1 degr inh	PKD1 kinase inh	FLuc stim CS	PPC-1+TRAIL kill
CCC(CC)C(=O)Nc1nnc(S(=O)(=O)N2CCCC2)s1	6.4	nt	nt	nt	nt	nt
COc1ccc(C(=O)NCCC2=CCCCC2)cc1	20.4	50.5*	4.2	2.9	0.5	19.4
Nc1n[nH]c(=S)n1/N=C1/C(=O)Nc2ccccc21	-3.8	69.9*	-1.9	6.1	0.3	10.3
COCCn1ccc2c(OCC(=O)NCCc3ccccc3)cccc2c1=O	9.2	nt	nt	nt	nt	nt
O=C(N/N=C/c1ccc[nH]1)c1ccccc1O	25.5	61.8*	3.5	-7.0	0.4	12.6
Clc1ccc2nc(N3CCCCC3)sc2c1	16.2	26.4	10.7*	-7.4	0.7	5.8
CCSc1nc(N)c2c3c(sc2n1)CCC3	9.1	11.6	-0.5	-7.6	0.9	13.2
COc1ccc(-n2ncc3c(NCC(C)C)ncnc32)cc1	49.0	70.7*	2.1	-4.0	0.3	27.0
Cc1c(C(=O)/C=C/N(C)C)nnn1-c1ccc(F)c(Cl)c1	9.8	nt	10.0*	nt	nt	10.8
COC(=O)c1ccc(C)c(NC(=O)COC(=O)C2CC3CCCC(C2)C3=O)c1 (stereo not given)	-16.8	nt	nt	nt	nt	nt
CCn1c(C)cc(C=C2C(=O)c3ccccc3C2=O)c1C	48.9	78.6*	-1.8	1.3	0.2	8.6
CC(C)(C)NC(=O)c1ccc2c(c1)CCO2	10.2	nt	-2.2	nt	nt	10.3
O=[N+]([O-])c1ccc(C[n+]2cccc3c4ccccc4ccc32)cc1	30.6	-3.6	-1.3	3.5	1	13.4
CC(=O)c1ccc(NC(=O)c2cccc(N3C(=O)c4ccccc4C3=O)c2)cc1	8.0	nt	nt	nt	nt	nt
Cc1ccccc1/C(N)=N/OC(=O)c1ccc(F)cc1	24.2	92.5*	2.0	1.6	0.1	22.3
Cn1c(=N)n(CC(=O)c2ccc(F)cc2)c2ccccc21	80.3*	nt	nt	nt	nt	nt
Cc1c(C(=O)/C=C/N(C)C)nnn1-c1ccc(Cl)c(Cl)c1	-19.9	nt	2.5	nt	nt	-11.7
Cc1onc(-c2ccccc2Cl)c1C(=O)O/N=C(\N)c1ccccc1	91.6*	nt	nt	nt	nt	nt
O=C(NN=C1CCCC1)c1n[nH]c2c1CCC2	-3.1	0.9	10.6*	-0.2	1	18.2
N/C(=N\OC(=O)c1ccccc1[N+](=O)[O-])c1cccnc1	-14.9	37.3	6.5	6.6	0.6	44.5
CCCCCCc1cc2cc(C(=O)OCC)c(=O)oc2cc1O	20.6	nt	9.9*	nt	nt	-7.4
O=C(O)C[C@H]1c2cc(C(F)(F)F)ccc2S(=O)(=O)N1C1CCN(Cc2ccccc2)CC1	4.8	nt	nt	nt	nt	nt
Cc1ccc(NC(=O)Nc2ccc3c(c2)nc(C)n3C)cc1	47.1	74.2*	3.9	0.4	0.3	23.5
COc1ccc(N=Cc2c(O)[nH]c3ccccc23)cc1	24.2	51.8*	0.1	18.8	0.5	4.1
CC(C)(C)c1csc(NC(=O)Nc2ccccc2)n1	54.4*	45.8	8.7	0.8	0.5	24.7
SMILES	TRAIL sens C8	FLuc inhib CS	Wee1 degr inh	PKD1 kinase inh	FLuc stim CS	PPC-1+TRAIL kill
COc1ccc(NC(=O)Nc2cccc3ccccc23)cc1OC	-9.7	nt	nt	nt	nt	nt
CCOC(=O)C1(Cc2ccc(OC)cc2)CCN(C(=O)CCn2cccn2)CC1	2.0	nt	6.7	nt	nt	6.8
C/C(=N\Nc1ccc(S(=O)(=O)Nc2ccccc2)cc1[N+](=O)[O-])c1ccc(N2CCOCC2)cc1	17.7	2.2	-0.1	3.9	1	-1.1
COCCNc1nc2cc(-c3ccc(F)cc3)sc2c(=O)n1C	-8.7	nt	nt	nt	nt	nt
CCOc1ccccc1-c1nc(-c2ccc(C)nc2OC)no1	21.0	16.1	9.5*	-7.0	0.8	-1.2
COc1ccc(N2CCN(C(=O)c3cc(C)oc3C)CC2)cc1	-10.5	nt	nt	nt	nt	nt

Source: PubChem BioAssay
